Measurements taken from ChEMBL document CHEMBL2331084, “Synthesis and evaluation of oxime derivatives as modulators for amyloid beta-induced mitochondrial dysfunction” (Eur J Med Chem, 2013).

Legend:
[1] = test system: HT-22; assay: Inhibition of mPTP in mouse HT22 cells assessed as reduction in amyloid beta-induced mitochondrial membrane damage at 10 uM incubated for 10 mins prior to amyloid beta-challenge measured every 1 hr for 3 hrs by JC-1 based fluorometric analysis; type: cell-based; set-up: scale not given: the % may be the effect or the level left
Procedure, shortened: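 HT-22 cells, 30,000 per well, seeded a day earlier, loaded with 7.5 μM JC-1 (final) in phenol red-free Opti-MEM for 1 h 15 min at 37 °C, then PBS-washed. Compound solution at 10 μM for 10 min at 37 °C, then amyloid beta 1–42 solution at 10 μM. Red (ex/em 530/580) and green (485/530) fluorescence read hourly for 3 h. Green/red ratio change normalised to vehicle as 100%.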

[2] = test system: HT-22; assay: Inhibition of mPTP in mouse HT22 cells assessed as recovery in amyloid beta-suppressed ATP level at 5 uM incubated for 10 mins prior to amyloid beta-challenge measured for 7 hrs relative to control; type: cell-based; set-up: scale not given: the % may be the effect or the level left
Procedure, shortened: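 HT-22 mouse hippocampal cells, grown in DMEM with 10% FBS at 37 °C and 5% CO2, were seeded the day before. Compound (10 µM solution) added 10 min before amyloid beta 1-42 (10 µM solution), then 7 h at 37 °C. Lysates normalised to equal protein by BCA, and ATP measured with a luciferase kit. % recovery is relative to the amyloid-treated vehicle. Viability is from ATP without amyloid beta.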

[3] = Cytotoxicity against mouse […] cells assessed as cell viability at 5 uM; type: cell-based; conditions: read-out: Activity
[4] = Metabolic stability in human liver microsomes at 1 uM after 30 mins by LC/MS analysis; type: ADME, Microsome; conditions: read-out: Stability
Procedure, shortened: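 Pooled human liver microsomes (0.5 mg/mL protein), compound at 1 μM, 1.2 mM NADPH, 100 mM phosphate pH 7.4, 37 °C with shaking for 30 min, in duplicate. Stopped with ice-cold acetonitrile containing internal standard, centrifuged, supernatant analysed by LC–MS/MS for % remaining.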

[5] = Cmax in ICR mouse at 10 mg/kg, po; type: ADME, organism-based; set-up: dose 10 mg/kg, route oral; conditions: in vivo
[6] = Tmax in ICR mouse at 10 mg/kg, po; type: ADME, organism-based; set-up: dose 10 mg/kg, route oral; conditions: in vivo
[7] = Cytotoxicity against mouse […] cells assessed as cell viability at 10 uM after 24 hrs by MTT assay; type: cell-based; conditions: read-out: Activity
[8] = test system: Plasma; assay: Metabolic stability in rat plasma at 0.5 ug/ml after 2 hrs by LC/MS analysis; type: ADME, cell-free; conditions: 2 h
Procedure, shortened: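 Drug-free rat plasma spiked from acetonitrile stock to 0.5 μg/mL, held at 37 °C with shaking for 0, 15, 30, 60 and 120 min. Quenched with 2 volumes of acetonitrile containing carbamazepine internal standard, centrifuged, supernatant quantified by LC–MS/MS.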

[9] = AUClast in ICR mouse at 10 mg/kg, po; type: ADME, organism-based; set-up: time 0 - last, dose 10 mg/kg, route oral; conditions: plasma
[10] = AUC (0 to infinity) in Sprague-Dawley rat at 3 mg/kg, ip; type: ADME, organism-based; set-up: dose 3 mg/kg, route intraperitoneal, time infinity; conditions: plasma
[11] = AUClast in Sprague-Dawley rat at 3 mg/kg, ip; type: ADME, organism-based; set-up: dose 3 mg/kg, route intraperitoneal, time 0 - last; conditions: plasma
[12] = Ratio of drug uptake in brain to drug uptake in plasma in ICR mouse at 10 mg/kg, po; type: ADME, organism-based; set-up: dose 10 mg/kg, route oral; conditions: read-out: BPR
[13] = Tmax in Sprague-Dawley rat at 3 mg/kg, ip; type: ADME, organism-based; set-up: dose 3 mg/kg, route intraperitoneal; conditions: in vivo
[14] = test system: HT-22; assay: Neuroprotective activity against in mouse HT22 cells assessed as inhibition of amyloid beta-induced toxicity at 10 uM incubated for 10 mins prior to amyloid beta-challenge measured after 24 hrs by MTT assay; type: functional
Procedure, shortened: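 HT-22 mouse hippocampal cells (DMEM, 10% FBS), 5000 per well, seeded a day before. Compound solution at 10 μM added 10 min before amyloid beta 1–42 solution at 10 μM, then 24 h at 37 °C. MTT 2 h, then acidified Triton/isopropanol for 1 h at RT, A570. Vehicle subtracted; % inhibition versus Aβ-treated vehicle; viability from wells without Aβ.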

[15] = Terminal half life in Sprague-Dawley rat at 3 mg/kg, ip; type: ADME, organism-based; set-up: dose 3 mg/kg, route intraperitoneal; conditions: in vivo, read-out: beta t1/2
[16] = Cmax in Sprague-Dawley rat at 3 mg/kg, ip; type: ADME, organism-based; set-up: dose 3 mg/kg, route intraperitoneal; conditions: in vivo

**Q.** For `COc1ccccc1/C=N/OC1CCN(C)C1` (configuration not stated), which Activity [1] is on record?
**A.** The Activity was 147%.

**Q.** For `CN1CCCC(O/N=C/c2ccccc2OCc2ccc(Cl)c(Cl)c2)C1` (configuration not stated), which Activity [1] is on record?
**A.** The Activity was 62%.

**Q.** With `CN1CCC(O/N=C/c2ccccc2OCc2ccc(Cl)cc2Cl)C1` (configuration not stated) as the compound, how does the Activity [1] read?
**A.** Its Activity is 18%.

**Q.** What about the Activity [2] of the same compound?
**A.** The Activity was -9%.

**Q.** And the viability at 5 µM ([3]; HT22 cells)?
**A.** The viability at 5 µM was 90%.

**Q.** What does the source list for `Fc1cccc(COc2ccccc2/C=N/OC2CCN(Cc3ccccc3)C2)c1` (configuration not stated)?
**A.** Activity [1]: 42%; Activity [2]: -201%; viability at 5 µM ([3]; HT22 cells): 74%

**Q.** With `COc1ccccc1/C=N/OC1CN2CCC1CC2` (configuration not stated) as the compound, how does the Activity [1] read?
**A.** Its Activity is 71%.

**Q.** With `COc1ccccc1/C=N/OC1CCN(C(C)C)C1` (configuration not stated) as the compound, how does the Activity [1] read?
**A.** Its Activity is 55%.

**Q.** Which Activity [1] does the source give for `COc1ccccc1/C=N/OC1CCN(Cc2ccccc2)C1` (configuration not stated) here?
**A.** Its Activity is 81%.

**Q.** Which Activity [1] does the source give for `Fc1ccccc1/C=N/OC1CN2CCC1CC2` (configuration not stated) here?
**A.** The Activity was 96%.

**Q.** With `C(=N\OC1CN2CCC1CC2)/c1cccc(Oc2ccccc2)c1` (configuration not stated) as the compound, how does the Activity [1] read?
**A.** The Activity was 138%.

**Q.** For `FC(F)(F)c1ccccc1/C=N/OC1CN2CCC1CC2` (configuration not stated), which Activity [1] is on record?
**A.** Its Activity is 86%.

**Q.** With `Brc1cccc(/C=N/OC2CN3CCC2CC3)c1` (configuration not stated) as the compound, how does the Activity [1] read?
**A.** The Activity was 95%.

**Q.** With `Fc1cccc(COc2ccccc2/C=N/OC2CN3CCC2CC3)c1` (configuration not stated) as the compound, how does the Activity [1] read?
**A.** Its Activity is 75%.

**Q.** For `FC(F)(F)c1ccccc1COc1ccccc1/C=N/OC1CN2CCC1CC2` (configuration not stated), which Activity [1] is on record?
**A.** Its Activity is 91%.

**Q.** For `Clc1ccc(COc2ccccc2/C=N/OC2CN3CCC2CC3)c(Cl)c1` (configuration not stated), which Activity [1] is on record?
**A.** The Activity was 69%.

**Q.** For `Clc1ccc(COc2ccccc2/C=N/OC2CN3CCC2CC3)cc1Cl` (configuration not stated), which Activity [1] is on record?
**A.** Its Activity is 77%.

**Q.** Which Activity [1] does the source give for `Fc1ccccc1COc1ccccc1/C=N/OC1CN2CCC1CC2` (configuration not stated) here?
**A.** Its Activity is 82%.

**Q.** Which Activity [1] does the source give for `CC(C)N1CCC(O/N=C/c2ccccc2OCc2ccc(Cl)c(Cl)c2)C1` (configuration not stated) here?
**A.** Its Activity is 95%.

**Q.** For `CN1CCC(O/N=C/c2ccccc2OCc2cccc(F)c2)C1` (configuration not stated), which Activity [1] is on record?
**A.** Its Activity is 42%.

**Q.** And the Activity [2]?
**A.** Its Activity is 20%.

**Q.** And the viability at 5 µM ([3]; HT22 cells)?
**A.** Its viability at 5 µM is 87%.

**Q.** What does the source list for `C(=N\OC1CN2CCC1CC2)/c1ccccc1OCc1ccccc1` (configuration not stated)?
**A.** remaining at 0.5 h, 1 µM [4]: 85%; Activity [1]: 59%; Cmax [5]: 330 ng/mL; Tmax [6]: 5 min; viability at 24 h, 10 µM [7]: 84%; Stability [8]: Stable; AUC(0-t) [9]: 525 ng·h/mL; AUC(0-inf) [10]: 990 ng·h/mL; Activity [2]: 13%; viability at 5 µM ([3]; HT22 cells): 92%; AUC(0-t) [11]: 930 ng·h/mL; Kp [12]: 273; Tmax [13]: 25 min; inhibition at 10 µM [14]: 0%; half-life [15]: 366 min; Cmax [16]: 524 ng/mL

**Q.** Which Activity [1] does the source give for `CN1CCCC(O/N=C/c2ccccc2OCc2cccc(F)c2)C1` (configuration not stated) here?
**A.** Its Activity is 32%.

**Q.** What about the Activity [2] of the same compound?
**A.** Its Activity is 9%.

**Q.** And the viability at 5 µM ([3]; HT22 cells)?
**A.** Its viability at 5 µM is 136%.

**Q.** Which Activity [1] does the source give for `Clc1ccc(COc2ccccc2/C=N/OC2CCN(Cc3ccccc3)C2)c(Cl)c1` (configuration not stated) here?
**A.** The Activity was 61%.

**Q.** What does the source list for `NC(=O)CN1CCCC1=O` [PIRACETAM]?
**A.** Activity [1]: 40%; viability at 24 h, 10 µM [7]: 132%; Activity [2]: 127%; viability at 5 µM [3]: 88%; inhibition at 10 µM [14]: 29%

**Q.** For `Fc1cccc(/C=N/OC2CN3CCC2CC3)c1` (configuration not stated), which Activity [1] is on record?
**A.** The Activity was 92%.

**Q.** For `COc1cccc(/C=N/OC2CN3CCC2CC3)c1` (configuration not stated), which Activity [1] is on record?
**A.** Its Activity is 86%.

**Q.** For `CN1CCC(O/N=C/c2ccccc2OCc2ccccc2)C1` (configuration not stated), which Activity [1] is on record?
**A.** Its Activity is 69%.
